The values that follow come from ChEMBL document CHEMBL5252513, “Identification of a Benzoisoxazoloazepine Inhibitor (CPI-0610) of the Bromodomain and Extra-Terminal (BET) Family as a Candidate for Human Clinical Trials” (J Med Chem, 2016).

The subject of series [1] is MV4-11. The series can be described thus: Antitumor activity against human MV4-11 cells xenografted in BALB/c mouse assessed as complete tumor growth inhibition at 2 mg/kg,iv BIW in presence of at 10 mg/kg,sc BID for 28 days. The format is functional, organism-based. The following applies: time 28.0 day.
Series [2] has as its system MV4-11. The series can be described thus: Antitumor activity against human MV4-11 cells xenografted in BALB/c mouse assessed as slower tumor regrowth after drug therapy removal at 2 mg/kg,iv BIW in presence of at 10 mg/kg,sc BID for 28 days and measured after 28 days. The format is functional, organism-based. The following applies: time 28.0 day. For orientation: In xenograft studies the graft and the host belong to different species.

Series [3] in a line: Toxicity against BALB/c mouse plasma xenografted with human MV4-11 cells assessed as body weight loss at 2 mg/kg,iv BIW in presence of at 10 mg/kg,sc BID for 28 days. It is filed as organism-based. As to conditions: in vivo, 672 h, time 28 day. The method, boiled down:
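MV-4-11 acute myeloid leukemia mouse xenograft; BET inhibitor given subcutaneously 10 mg/kg twice daily, doxorubicin 2 mg/kg IV twice weekly, alone or combined, for 28 days; body weight change (%) tracked over treatment against vehicle.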

Series [4] relates to MV4-11. The series can be described thus: Antitumor activity against human MV4-11 cells xenografted in BALB/c mouse assessed as modest tumor growth inhibition at 2 mg/kg,iv BIW for 28 days. As to conditions: time 28.0 day. It is filed as functional, organism-based.
Series [5] concerns the target T1, Bromodomain-containing protein 4 (Homo sapiens, UniProt O60885). As to the kind of experiment: Inhibition of BRD4 BD1 in human MV4-11 cells assessed as reduction of MYC RNA expression after 4 hrs by PCR analysis. It is filed as cell-based.
Series [6] can be described thus: AUC (0 to infinity) in rat at 5 mg/kg,po. It is filed as ADME, organism-based. More on the design: dose 5 mg/kg, route po. As to conditions: in vivo.
Series [7] concerns the target T1, Bromodomain-containing protein 4. The series can be described thus: Inhibition of BRD4 BD1 (unknown origin) using biotinylated ligand incubated for 60 mins by TR-FRET assay. For orientation: TR-FRET usually uses a lanthanide donor and a delayed reading to cut background.
Series [8] in a line: Unbound clearance in rat at 1 mg/kg,iv. It is filed as ADME, organism-based. As to conditions: in vivo.
A short description of series [9]: Clearance in rat assessed as liver blood flow at 1 mg/kg,iv. The format is ADME, organism-based. The following applies: in vivo.
The nature of series [10]: Oral bioavailability in rat at 5 mg/kg. It is filed as ADME, organism-based. As to conditions: in vivo.
Series [11] is described as follows: Intrinsic clearance in mouse liver microsomes. It is filed as ADME, Microsome. As to conditions: read-out: CLH. (In general: Microsomes from liver hold many membrane-bound enzymes, among them those of drug oxidation.)
Series [12] in a line: Protein binding in human plasma. The format is ADME, cell-free. As to conditions: read-out: PPB (converted).
Series [13] in a line: Protein binding in mouse plasma. It is filed as ADME, cell-free. The following applies: read-out: PPB (converted).
The nature of series [14]: Half life in rat plasma at 1 mg/kg,iv. The format is ADME, organism-based.
The nature of series [15]: Intrinsic clearance in human liver microsomes. The format is ADME, Microsome. As to conditions: read-out: CLH.
The nature of series [16]: Tmax in rat at 5 mg/kg,po. It is filed as ADME, organism-based. As to conditions: in vivo.
Series [17] in a line: Total clearance in rat at 1 mg/kg,iv. The following applies: in vivo. It is filed as ADME, organism-based.
Series [18] is described as follows: Unbound AUC in rat at 5 mg/kg,po. It is filed as ADME, organism-based. As to conditions: in vivo.
The nature of series [19]: Protein binding in dog plasma. The format is ADME, cell-free, Canis lupus familiaris. The following applies: read-out: PPB (converted).
The nature of series [20]: Volume of distribution at steady state in rat at 1 mg/kg,iv. The following applies: in vivo, read-out: Vdss. It is filed as ADME, organism-based.
A short description of series [21]: Intrinsic clearance in dog liver microsomes. The format is ADME, Canis lupus familiaris, Microsome. The following applies: read-out: CLH.
Series [22] in a line: Intrinsic clearance in rat liver microsomes. The format is ADME, Microsome.
Series [23] is described as follows: Cmax in rat at 5 mg/kg,po. It is filed as ADME, organism-based. More on the design: dose 5 mg/kg, route po. As to conditions: in vivo.
Series [24] can be described thus: Protein binding in rat plasma. It is filed as ADME, cell-free. The following applies: read-out: PPB (converted).
Series [25] addresses T1, Bromodomain-containing protein 4. As to the kind of experiment: Inhibition of BRD4 BD1 in human Raji cells assessed as reduction of MYC RNA expression after 4 hrs by PCR analysis. It is filed as cell-based.
The nature of series [26]: AUC (0 to infinity) in rat at 10 mg/kg,po. It is filed as ADME, organism-based. More on the design: dose 10 mg/kg, route po. As to conditions: in vivo.
Series [27] can be described thus: Unbound AUC in rat at 10 mg/kg,po. It is filed as ADME, organism-based. As to conditions: in vivo.
Series [28] can be described thus: Cmax in rat at 10 mg/kg,po. It is filed as ADME, organism-based. More on the design: dose 10 mg/kg, route po. As to conditions: in vivo.
Series [29] can be described thus: Tmax in rat at 10 mg/kg,po. The format is ADME, organism-based. The following applies: in vivo.
Series [30] is described as follows: Oral bioavailability in rat at 10 mg/kg. The format is ADME, organism-based. As to conditions: in vivo.
Series [31] deals with T1, Bromodomain-containing protein 4. The series can be described thus: Displacement of biotinylated JQ1 from BRD4 BD1 (unknown origin) incubated for 20 mins by AlphaLISA assay.

The structures appear in SMILES notation. Active and inactive are the calls of the source. The calls are words filed in the database; no cut-off is given here.

Take `COc1cccc2c1C(=O)c1c(O)c3c(c(O)c1C2=O)C[C@@](O)(C(=O)CO)C[C@@H]3O[C@H]1C[C@H](N)[C@H](O)[C@H](C)O1` [DOXORUBICIN]: the result with MV4-11 [1], in the series on MV4-11 [2] and in the series with MV4-11 [4] was Active. The Activity result in series [3] is “Non-Toxic”.

For the compound `Cc1noc2c1-c1ccccc1C(c1ccc(C#N)cc1)=N[C@H]2CC(N)=O`, in series [5], the EC50 was 0.22 µM. This compound also gave an AUC(0-inf) in series [6] of 5.9 µM·h. Further, the IC50 in series [7] came out at 0.094 µM. In [8], this compound showed a CL free of 3.9 L/h/kg. The QH in series [9] worked out at 39%. For the same compound, the bioavailability in [10] stood at 56%. Also, the predicted hepatic clearance in [11] was 1.74 L/h/kg; in series [15], 0.54 L/h/kg; in [21] it was below 0.84 L/h/kg. Further, the fraction unbound in series [12] was 0.11; in [13], 0.13; in series [19] it was 0.22; in [24] it was 0.33. This compound also had a half-life in series [14] of 39.6 min. Further, the time to peak (Tmax) in [16] is 49.8 min. Besides, the clearance in series [17] is 1.3 L/h/kg. The fAUC in series [18] was 2 µM·h. Moreover, the Vd in series [20] is 1.2 L/kg. Moreover, the predicted hepatic clearance (CLH) in series [22] was 0.96 L/h/kg. Moreover, in series [23], the peak level (Cmax) was 1.8 µM.

In series [7], `Cc1noc2c1-c1ccnc(N)c1C(c1ccc(Cl)cc1)=NC2` yielded a half-inhibitory concentration (IC50) of 0.09 µM. In addition, the EC50 in series [25] is 0.72 µM.

As for `Cc1cccc2c1C(c1ccc(Cl)cc1)=N[C@@H](CC(N)=O)c1onc(C)c1-2`, the EC50 in series [5] came out at 0.14 µM. This compound also yielded an AUC(0-inf) in [6] of 4.9 µM·h. In addition, in series [7], the IC50 came out at 0.013 µM. The compound further gave a CL free in [8] of 63 L/h/kg. The QH in [9] stood at 76%. The compound also displayed a bioavailability in [10] of 92%. Moreover, the predicted hepatic clearance was 2.82 L/h/kg in [11], 0.66 L/h/kg in [15] and 1.44 L/h/kg in [21]. Also, the fraction unbound was 0.02 in series [12], 0.02 in [13], 0.02 in [19] and 0.04 in series [24]. In [14], the half-life is 59.4 min. In addition, the Tmax in [16] amounted to 120 min. The same compound gave a clearance in series [17] of 2.5 L/h/kg. In [18], the fAUC amounted to 0.2 µM·h. In series [20], the Vd is 2.5 L/kg. The predicted hepatic clearance (CLH) in series [22] is 2.22 L/h/kg. Also, the Cmax in series [23] is 1.2 µM.

For the compound `COc1ccc2c(c1)C(c1ccc(Cl)cc1)=N[C@@H](CC(N)=O)c1onc(C)c1-2`, in [5], the EC50 came out at 0.064 µM. Moreover, the AUC(0-inf) in series [26] was determined as 8.5 µM·h. In addition, the IC50 in series [7] turned out to be 0.017 µM. In addition, in series [8], the CL free was found to be 37 L/h/kg. In addition, the QH in [9] was found to be 66%. Also, the predicted hepatic clearance was 1.56 L/h/kg in series [11], 0.54 L/h/kg in series [15] and 1.26 L/h/kg in series [21]. Besides, the fAUC in series [27] was 0.51 µM·h. This compound registered a Cmax in series [28] of 1.6 µM. Further, in [29], the Tmax came out at 49.8 min. Further, the fraction unbound in series [12] is 0.05; in series [13] it was 0.03; in [19], 0.03; in [24], 0.06. The half-life in series [14] is 38.4 min. Further, in series [17], the clearance was 2.2 L/h/kg. Besides, the Vd in [20] was determined as 1.7 L/kg. The same compound yielded a bioavailability in series [30] of 60%. In addition, the predicted hepatic clearance (CLH) in series [22] was 2.1 L/h/kg.

Compound `Cc1noc2c1-c1ccccc1C(c1ccc(Cl)cc1)=N[C@H]2CC(=O)OC(C)(C)C` showed a concentration for half-maximal inhibition (IC50) in series [31] of 0.58 µM.

`COCCNC(=O)C[C@@H]1N=C(c2ccc(Cl)cc2)c2ccccc2-c2c(C)noc21`: in series [5], the EC50 came out at 0.27 µM. Also, the AUC(0-inf) in [26] is 1.2 µM·h. In series [7], this compound yielded an IC50 of 0.056 µM. Also, in [8], the CL free stood at 31 L/h/kg. Also, the QH in series [9] came to 66%. The predicted hepatic clearance in series [11] is 4.92 L/h/kg; in series [15] it was 1.14 L/h/kg; in series [21], 1.8 L/h/kg. Further, the fAUC in series [27] was found to be 0.084 µM·h. For the same compound, in series [28], the Cmax is 0.38 µM. Also, the Tmax in [29] amounted to 40.2 min. The fraction unbound is below 0.01 in series [12], 0.01 in series [13], 0.03 in [19] and 0.07 in series [24]. The half-life in [14] is 72 min. The clearance in series [17] is 2.2 L/h/kg. Moreover, the Vd in series [20] is 1.8 L/kg. This compound also returned a bioavailability in series [30] of 11%. For the same compound, the predicted hepatic clearance (CLH) in series [22] was 2.7 L/h/kg.

As usually defined, the EC50 is the concentration that produces a half-maximal response. As a reminder, the AUC(0-inf) is total exposure, with the tail of the curve extrapolated. The low end stands for less exposure, the high end for more exposure. For orientation: IC50 means the concentration needed to halve the response being measured. High values mean weaker potency, low ones greater potency. For orientation: bioavailability means the share of a dose that reaches the circulation, judged against a reference dose that is usually intravenous. A word on the half-life: it is how long it takes for the measured level to halve. What is called Tmax is the time at which the peak concentration occurs. One may read the clearance as the rate of elimination divided by the concentration. A lower clearance goes with inefficient removal. As a reminder, the Cmax is the highest concentration seen after dosing.
